Reference: PubChem BioAssay
Activity calls are given as the source filed them.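 How the source made its calls, unless noted: active means current rise at least 3 SD above the untreated control mean in each of two repeat wells; inactive means the rest.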

Target: Potassium voltage-gated channel subfamily KQT member 1 (Homo sapiens) (UniProt P51787)
Assay: KCNQ1 channel current potentiators, confirmation, orthogonal assay for KCNQ1 potentiator project, IonWorks patch clamp, KCNQ1-CHO cells (AID 493184)
Details: automated patch clamp current, at 10 µM
In short: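 Assay system – CHO cells carrying KCNQ1 · Medium – pH 7.4 external bath · Probe or stimulus – depolarizing pulse to +40 mV from -90 mV · Compound dosing – one dose, 10 µM final · Measured by – automated perforated-patch electrophysiology · Measure – % potentiation of steady-state current relative to pre-compound · Repeats – two replicates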

Chain of Potassium voltage-gated channel subfamily KQT member 1 (Homo sapiens) (P51787 whole entry, looked up): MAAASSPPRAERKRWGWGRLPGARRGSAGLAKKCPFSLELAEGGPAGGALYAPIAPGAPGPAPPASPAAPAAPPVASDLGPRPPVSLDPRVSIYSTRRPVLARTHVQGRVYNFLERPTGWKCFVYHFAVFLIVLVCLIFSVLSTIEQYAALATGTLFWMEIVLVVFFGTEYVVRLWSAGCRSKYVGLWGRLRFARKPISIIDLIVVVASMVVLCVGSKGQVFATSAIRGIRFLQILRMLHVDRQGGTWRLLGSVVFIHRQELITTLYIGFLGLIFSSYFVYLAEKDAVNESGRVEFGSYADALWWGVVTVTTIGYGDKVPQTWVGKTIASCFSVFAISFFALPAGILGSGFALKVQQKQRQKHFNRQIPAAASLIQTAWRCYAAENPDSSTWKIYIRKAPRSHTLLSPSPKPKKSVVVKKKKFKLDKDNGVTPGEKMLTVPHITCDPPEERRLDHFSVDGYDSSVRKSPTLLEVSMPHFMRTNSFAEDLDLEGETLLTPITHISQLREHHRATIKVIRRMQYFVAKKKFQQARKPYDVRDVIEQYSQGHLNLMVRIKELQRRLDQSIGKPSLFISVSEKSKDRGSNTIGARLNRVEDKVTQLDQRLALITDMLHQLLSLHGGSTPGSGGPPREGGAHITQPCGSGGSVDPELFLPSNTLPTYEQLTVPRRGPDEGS

| SMILES | outcome |
| --- | --- |
| CC(=O)OC(C)(C)/C=C/C(=O)C(C)(O)C1[C@H](O)C[C@@]2(C)C3CC=C4C(CC[C@@H](O)C4(C)C)[C@]3(CO)C(=O)C[C@]12C (some centres undefined) | inactive |
| Cc1ccccc1-n1c(O)c(/C=N/N2CCOCC2)c(=O)[nH]c1=S | inactive |
| Cc1ccc(/C=C2/C(=O)NC(=O)N(CCc3ccc(F)cc3)C2=O)o1 | inactive |
| Cc1ccccc1CC(=O)N(CCN(C)C)CC1CCCN(Cc2ccccc2F)C1 (centres undefined) | inactive |
| CC1(C)CSC(=NCc2ccccc2)N1 | inactive |
| COc1ccc(C2NCc3ccc4c(c3-n3cccc32)OCO4)cc1O (centres undefined) | inactive |
| COc1cccc(CC(=O)N2CCN(Cc3cccc(Cl)c3)CC2)c1 | inactive |
| COc1ccc(C(=O)OC2CC[C@@]3(C)C4CCC5[C@]6(O)CC(O)[C@@]7(O)C(CN8CC(C)CCC8[C@@]7(C)O)[C@]6(O)C[C@@]53O[C@]24O)cc1OC (some centres undefined) | inactive |
| CC/C(=C\C=C\[C@@H]1C=C[C@@H]2CCC[C@H]2[C@@H]1C(=O)c1ccc[nH]1)[C@@H]1O[C@@H]([C@@H](C)C(=O)O)CC[C@@H]1C | inactive |
| CC(=NCc1ccc(F)cc1)c1c(O)n(C)c(=O)n(C)c1=O | inactive |
| O=C1NC(=O)N(Cc2ccc(F)cc2)C(=O)/C1=C/c1cccs1 | inactive |
| Cn1cccc1/C=C1/C(=O)NC(=S)N(Cc2ccc(F)cc2)C1=O | inactive |
| c1ccc2c(c1)Sc1ccccc1N2CC1CN2CCC1CC2 (centres undefined) | inactive |
| C/C1=C\[C@@H](C)C/C=C/[C@H]2[C@@H]3O[C@]3(C)[C@@H](C)[C@H]3[C@H](Cc4c[nH]c5ccccc45)NC(=O)[C@]32C(=O)/C=C/C(=O)[C@@H]1O | inactive |
| O=C(c1ccc(-c2ccccc2)cc1)C1CCCN(Cc2ccn[nH]2)C1 (centres undefined) | inactive |
| CCOC(=O)C1C(=O)NC2(C)CC1c1cc(OC)ccc1O2 (centres undefined) | inactive |
| CN1CC(C(=O)c2ccccc2)C(c2ccccc2)C1 (centres undefined) | inactive |
| O=c1c(C=NCCN2CCNCC2)c(O)n(C2CCCCC2)c(=O)n1C1CCCCC1 | inactive |
| CNc1ccc2oc(C[C@H]3O[C@@]4(CC[C@H]3C)O[C@H]([C@H](C)C(=O)c3ccc[nH]3)[C@H](C)C[C@H]4C)nc2c1C(=O)O | inactive |

| SMILES | outcome |
| --- | --- |
| CCOP1(=S)Oc2cc3c(cc2C(C(=O)OC)(C(F)(F)F)O1)OCO3 (centres undefined) | inactive |
| COc1ccccc1N(CC(=O)NC1CCCC1)C(=O)c1cnn(C(C)C)c1 | inactive |
| CC1(C)C[C@H]2C=C(C=O)[C@]3(C=O)C[C@]3(C)[C@H]2C1 | inactive |
| COc1ccc2c(c1)/C(=C/c1cnc[nH]1)C(=O)N2 | inactive |
| O=[N+]([O-])c1ccc(N2CCOCC2)c2ccncc12 | inactive |
| CCOP(=S)(OCC)c1ccc(N(C)C)cc1 | inactive |
| N#CCCn1cc(C(=O)Nc2ccccc2Cl)c(-c2ccc(F)cc2)n1 | inactive |
| C=C(C)[C@@]12OC3(c4ccccc4)O[C@@H]1C1[C@@H]4O[C@]4(CO)[C@@H](O)[C@]4(O)C(=O)C(C)=C[C@H]4[C@@]1(O3)[C@H](C)[C@H]2OC(=O)/C=C/C=C/c1ccccc1 (some centres undefined) | inactive |
| N#Cc1c(N2CCNCC2)nc(-c2ccco2)c2c1CCCC2 | inactive |
| Cc1c(Cl)cccc1NC(=S)N1CC2CC(C1)c1cccc(=O)n1C2 (centres undefined) | inactive |
| CCN(CC)C(=O)c1ccc(NC(=O)CSc2nnnn2-c2cc(OC)ccc2OC)cc1 | inactive |
| O=C(O)c1cccc2c1NC(c1cccc([N+](=O)[O-])c1)C1CC(Sc3ccccc3[N+](=O)[O-])C(Cl)C21 (centres undefined) | inactive |
| Cc1nc2ccccc2c(=O)n1/N=C/c1cc(Br)cc(Br)c1O | inactive |
| C/C=C(\C)C(=O)N[C@@H](c1ccccc1)[C@@H](O)C(=O)O[C@H]1C[C@@]2(O)[C@@H](OC(=O)c3ccccc3)C3[C@](C)(C(=O)[C@H](OC(C)=O)C(=C1C)C2(C)C)[C@@H](O)C[C@H]1OC[C@@]31OC(C)=O (some centres undefined) | inactive |
| CN1CCC(c2c[nH]c3ccccc23)C1 (centres undefined) | inactive |
| O=[N+]([O-])c1cccc(C2N3CCCN23)c1 (centres undefined) | inactive |
| CC1=CC2/C=C(\C)CCC(O)C(O)/C=C/C(=O)C23C(=O)NC(CC(C)C)C3C1C (centres undefined) | inactive |
| CNC(=O)NC(O)C(Cl)(Cl)Cl (centres undefined) | inactive |
| CCOc1cc(CNCCc2c[nH]c3ccccc23)cc(Cl)c1OCC | inactive |

Target: Potassium voltage-gated channel subfamily E member 1 (Homo sapiens) + Potassium voltage-gated channel subfamily KQT member 1 (Homo sapiens) (UniProt P15382+P51787)
Sequence (P51787 whole entry, looked up): as the sequence (P51787 whole entry, looked up) above
Assay: KCNQ1/KCNE1 complex potentiators, confirmation, selectivity assay for KCNQ1 potentiator project, thallium flux, CHO-K1 KCNQ1/E1 cells (AID 493186;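 active means mean duplicate activation above the buffer control mean plus 5 SD of those controls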)
Details: FluxOR thallium flux, at 10 µM
In short: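 Assay system: CHO-K1 cells with KCNQ1/E1 | Dosing: Single compound concentration per well | Incubation: Dye 90 min, compound 20 min, room temperature | Measured by: FluxOR Tl+ flux fluorescence, kinetic read | Controls: Buffer low control, R-L3 high control | Replicates: Duplicate wells per compound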

| SMILES | outcome |
| --- | --- |
| CC(=O)OC(C)(C)/C=C/C(=O)C(C)(O)C1[C@H](O)C[C@@]2(C)C3CC=C4C(CC[C@@H](O)C4(C)C)[C@]3(CO)C(=O)C[C@]12C (some centres undefined) | inactive |
| Cc1ccc(/C=C2/C(=O)NC(=O)N(CCc3ccc(F)cc3)C2=O)o1 | inactive |
| Cc1ccccc1CC(=O)N(CCN(C)C)CC1CCCN(Cc2ccccc2F)C1 (centres undefined) | inactive |
| CC1(C)CSC(=NCc2ccccc2)N1 | inactive |
| COc1ccc(C2NCc3ccc4c(c3-n3cccc32)OCO4)cc1O (centres undefined) | inactive |
| COc1ccc(C(=O)OC2CC[C@@]3(C)C4CCC5[C@]6(O)CC(O)[C@@]7(O)C(CN8CC(C)CCC8[C@@]7(C)O)[C@]6(O)C[C@@]53O[C@]24O)cc1OC (some centres undefined) | inactive |
| Cn1cccc1/C=C1/C(=O)NC(=S)N(Cc2ccc(F)cc2)C1=O | inactive |
| C/C1=C\[C@@H](C)C/C=C/[C@H]2[C@@H]3O[C@]3(C)[C@@H](C)[C@H]3[C@H](Cc4c[nH]c5ccccc45)NC(=O)[C@]32C(=O)/C=C/C(=O)[C@@H]1O | inactive |
| O=c1c(C=NCCN2CCNCC2)c(O)n(C2CCCCC2)c(=O)n1C1CCCCC1 | inactive |
| CC1(C)C[C@H]2C=C(C=O)[C@]3(C=O)C[C@]3(C)[C@H]2C1 | inactive |
| COc1ccc2c(c1)/C(=C/c1cnc[nH]1)C(=O)N2 | inactive |
| O=[N+]([O-])c1ccc(N2CCOCC2)c2ccncc12 | inactive |
| C/C=C(\C)C(=O)N[C@@H](c1ccccc1)[C@@H](O)C(=O)O[C@H]1C[C@@]2(O)[C@@H](OC(=O)c3ccccc3)C3[C@](C)(C(=O)[C@H](OC(C)=O)C(=C1C)C2(C)C)[C@@H](O)C[C@H]1OC[C@@]31OC(C)=O (some centres undefined) | inactive |
| O=[N+]([O-])c1cccc(C2N3CCCN23)c1 (centres undefined) | inactive |
| CC1=CC2/C=C(\C)CCC(O)C(O)/C=C/C(=O)C23C(=O)NC(CC(C)C)C3C1C (centres undefined) | inactive |
| CCOc1cc(CNCCc2c[nH]c3ccccc23)cc(Cl)c1OCC | inactive |
